Test results taken from paper PMC3611965 (Nuclear medicine and biology, 2012).
Where “and” joins values, the source holds several entries; their conditions need not be identical. Identical values can stand only once. Like-named read-outs stand apart in the source and are kept apart here. Blank lines part the entries; values can stand above or below the compound they belong to.

Experiments:
[1] = system: FAAH; conditions: human studies; ref [23]; cited from earlier work
[2] = system: FAAH; conditions: rhesus monkeys; ref [23]; cited from earlier work
[3] = system: FAAH relative to other serine hydrolases; conditions: competitive ABPP; ref [20],[21]; cited from earlier work
[4] = rats; ref [20],[21]; cited from earlier work
[5] = target: T1, FAAH (Rattus norvegicus, UniProt P97612); conditions: cited from earlier work
T1 sequence (P97612 1-579): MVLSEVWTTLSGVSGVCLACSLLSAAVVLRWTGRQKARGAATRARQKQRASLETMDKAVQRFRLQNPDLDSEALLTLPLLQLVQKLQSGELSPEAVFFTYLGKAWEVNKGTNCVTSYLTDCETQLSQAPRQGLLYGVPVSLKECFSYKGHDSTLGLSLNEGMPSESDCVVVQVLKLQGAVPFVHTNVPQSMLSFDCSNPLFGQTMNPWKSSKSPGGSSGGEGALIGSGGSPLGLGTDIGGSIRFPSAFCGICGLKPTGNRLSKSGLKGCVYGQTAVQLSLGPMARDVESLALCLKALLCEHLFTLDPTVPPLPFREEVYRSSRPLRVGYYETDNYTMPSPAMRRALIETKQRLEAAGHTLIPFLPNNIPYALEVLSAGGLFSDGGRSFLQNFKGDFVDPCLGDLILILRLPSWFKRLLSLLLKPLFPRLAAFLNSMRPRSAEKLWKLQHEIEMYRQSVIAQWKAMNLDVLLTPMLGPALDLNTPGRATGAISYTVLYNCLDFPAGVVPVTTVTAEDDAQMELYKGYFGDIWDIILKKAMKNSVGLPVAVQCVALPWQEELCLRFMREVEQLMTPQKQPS

[6] = system: FAAH; conditions: rats; ref [25]; cited from earlier work
[7] = target: T2, FAAH (Mus musculus, UniProt O08914); assay: in vivo competitive ABPP of brains of treated mice; conditions: C57Bl/6 mice, 10 mg/kg i.p. or p.o., 1 h, gel-based ABPP
T2 sequence (O08914 1-579): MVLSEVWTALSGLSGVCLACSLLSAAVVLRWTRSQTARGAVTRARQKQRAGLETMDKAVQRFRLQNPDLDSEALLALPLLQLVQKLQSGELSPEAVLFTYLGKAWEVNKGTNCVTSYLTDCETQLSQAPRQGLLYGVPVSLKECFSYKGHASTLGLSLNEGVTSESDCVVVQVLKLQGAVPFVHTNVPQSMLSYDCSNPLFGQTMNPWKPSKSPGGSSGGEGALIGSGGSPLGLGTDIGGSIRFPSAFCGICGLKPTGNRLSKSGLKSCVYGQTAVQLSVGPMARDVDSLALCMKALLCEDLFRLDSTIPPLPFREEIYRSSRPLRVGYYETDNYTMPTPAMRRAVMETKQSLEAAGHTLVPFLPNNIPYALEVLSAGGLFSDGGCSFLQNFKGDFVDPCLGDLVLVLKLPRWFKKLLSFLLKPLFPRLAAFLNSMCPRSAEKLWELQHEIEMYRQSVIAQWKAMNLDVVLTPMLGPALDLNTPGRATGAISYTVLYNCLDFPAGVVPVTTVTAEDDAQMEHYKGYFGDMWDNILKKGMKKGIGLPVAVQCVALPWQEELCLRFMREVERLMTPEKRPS
Summary of the method: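 Wild-type C57Bl/6J mice got test compound or vehicle (18:1:1 PBS:Emulphor:ethanol) and were killed after 1 h. Half-brains were frozen in liquid N2, washed in cold PBS, dounce-homogenized and sonicated, then spun at 1000×g (10 min, 4 °C) and 145,000×g (45 min, 4 °C) into soluble and membrane fractions. These were diluted to 1 mg/mL and labelled with FP-Rh (30 min, 37 °C) for SDS-PAGE fluorescence profiling.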

[8] = target: MDR1 (Homo sapiens, UniProt P08183); assay: MDR1 efflux ratio; type: in vitro ADME; conditions: MDCK-MDR1
[9] = target: T2, FAAH; assay: in vitro competitive ABPP; type: biochemical
Summary of the method: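 Wild-type C57Bl/6J mouse brain membrane fractions (1 mg/mL total protein) were preincubated with varying test compound concentrations for 30 min at 37 °C. FP-Rh was then added (50 μM stock in DMSO) for another 30 min at 37 °C. Samples were quenched in SDS loading buffer and run on SDS-PAGE with in-gel fluorescence scanning. IC50 was calculated from band fluorescence.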

[10] = MDCK passive permeability; type: in vitro ADME; conditions: dog
[11] = target: T1, FAAH; assay: brain biodistribution of [18F]PF-9811 in rats, baseline and blocked; type: in vivo; conditions: for SUV±standard deviation, Bone: N=2; for SUV±standard deviation, Blood / SUV±standard deviation, Brain stem / SUV±standard deviation, Cerebellum / SUV±standard deviation, Cortex / SUV±standard deviation, Hippocampus / SUV±standard deviation, Hypothalamus / SUV±standard deviation, Liver / SUV±standard deviation, Rest of brain / SUV±standard deviation, Striatum / SUV±standard deviation, Thalamus: N=4
[12] = target: T1, FAAH; assay: dynamic PET imaging in rats, baseline and blocked; type: in vivo
Summary of the method: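 Male Sprague–Dawley rats (345±28 g) with jugular vein cannulas, held under ~2% isoflurane/O2 with respiration kept at 45–65 breaths/min and heat-lamp warming. The 18F-labelled test compound was given IV via tail vein (1.5462±0.4130 mCi) and brain scanned dynamically for 90 min in 16 frames. Blocked rats received an FAAH inhibitor 1 mg/kg p.o. 1 h before. Blood and plasma were sampled at 1–90 min. Images were atlas-registered for TACs and SUV.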

[13] = log P7.4 measurement; type: physicochemical; conditions: n-octanol/DPBS pH 7.4; measured in quadruplicate
Summary of the method: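 18F-labelled test compound (15–30 μCi) was partitioned between presaturated n-octanol and DPBS (0.1 M, pH 7.4) by vortexing 60 s and centrifuging at 4000 rpm for 2 min. The octanol phase was washed with fresh DPBS three times, then re-partitioned against fresh DPBS in four successive sets. Triplicate aliquots of each phase were gamma-counted. LogP7.4 = log[(octanol counts×20)/DPBS counts].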

[14] = 10 min, blocked: 4 1 mg/kg oral 1 h prior
[15] = 10 min post injection, baseline
[16] = 60 min, blocked: 4 1 mg/kg oral 1 h prior
[17] = 60 min post injection, baseline
[18] = 90 min, blocked: 4 1 mg/kg oral 1 h prior
[19] = 90 min, pretreatment with 4 1 mg/kg p.o.
[20] = 90 min post injection, baseline
[21] = biodistribution 90 min, baseline vs blocking

Sequence of MDR1 (P08183 whole entry, species assumed): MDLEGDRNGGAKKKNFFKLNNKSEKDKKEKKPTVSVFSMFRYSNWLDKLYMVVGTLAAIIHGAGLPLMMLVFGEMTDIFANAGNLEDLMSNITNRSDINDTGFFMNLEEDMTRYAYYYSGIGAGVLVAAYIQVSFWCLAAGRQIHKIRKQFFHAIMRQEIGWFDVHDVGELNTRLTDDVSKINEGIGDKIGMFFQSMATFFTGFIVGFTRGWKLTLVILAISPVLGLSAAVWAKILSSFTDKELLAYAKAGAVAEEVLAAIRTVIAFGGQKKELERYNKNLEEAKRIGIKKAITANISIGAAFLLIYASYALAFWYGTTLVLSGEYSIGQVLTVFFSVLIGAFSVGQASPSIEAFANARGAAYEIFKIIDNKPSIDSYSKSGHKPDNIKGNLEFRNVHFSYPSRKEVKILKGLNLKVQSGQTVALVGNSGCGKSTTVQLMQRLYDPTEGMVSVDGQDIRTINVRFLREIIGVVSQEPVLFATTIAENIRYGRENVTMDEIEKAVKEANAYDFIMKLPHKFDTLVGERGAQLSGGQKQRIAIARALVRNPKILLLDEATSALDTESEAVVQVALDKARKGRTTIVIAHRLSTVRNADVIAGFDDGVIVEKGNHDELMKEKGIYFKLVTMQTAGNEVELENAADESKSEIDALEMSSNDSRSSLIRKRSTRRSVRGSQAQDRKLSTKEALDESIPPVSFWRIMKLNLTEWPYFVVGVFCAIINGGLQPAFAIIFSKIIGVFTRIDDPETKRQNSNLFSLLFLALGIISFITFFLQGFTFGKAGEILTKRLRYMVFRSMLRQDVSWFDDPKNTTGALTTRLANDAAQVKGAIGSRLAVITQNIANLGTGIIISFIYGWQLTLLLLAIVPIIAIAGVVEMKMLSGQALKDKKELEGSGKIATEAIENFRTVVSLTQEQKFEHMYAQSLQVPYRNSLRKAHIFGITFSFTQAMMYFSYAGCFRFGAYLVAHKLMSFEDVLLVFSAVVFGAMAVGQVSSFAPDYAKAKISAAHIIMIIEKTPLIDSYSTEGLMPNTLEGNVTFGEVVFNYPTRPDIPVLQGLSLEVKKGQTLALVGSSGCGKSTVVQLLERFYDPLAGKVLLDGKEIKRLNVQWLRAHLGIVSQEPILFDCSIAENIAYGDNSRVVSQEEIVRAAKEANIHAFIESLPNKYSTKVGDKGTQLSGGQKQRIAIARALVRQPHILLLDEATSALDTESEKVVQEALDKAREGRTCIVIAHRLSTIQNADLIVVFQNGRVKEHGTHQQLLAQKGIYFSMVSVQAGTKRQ

SMILES: CN(C)C(=O)[C@H]1C[C@@H]1c1ccc(-c2ncn([11CH3])c2Sc2ccc(Cl)cn2)cc1 [[^11 C]MK-3168]
brain uptake (PET) [1]: high brain uptake
brain uptake (PET) [2]: Heterogeneous, specific brain uptake

SMILES: O=C(Nc1cccnn1)N1CCC(=Cc2cccc(Oc3ccc(C(F)(F)F)cn3)c2)CC1 [compound 4]
selectivity for FAAH relative to other serine hydrolases [3]: exquisite selectivity
oral bioavailability [4]: 88%
FAAH inhibition at blocking dose ([5]; p.o. 1.0 mg/kg, ref [20]): fully inhibit
duration of sustained inhibition of brain FAAH activity, maximal elevations of brain AEA and efficacy in rat models of acute inflammatory pain ([5]; single oral administration 1 mg/kg, ref [15],[20]): at least 24 h

SMILES: O=[11C](NC1CCCCC1)Oc1ccc(O)c(-c2ccccc2)c1 [[^11 C]-CURB]
brain uptake [6]: good brain uptake

FAAH inhibition in brain in vivo [7]: completely inhibited
off-targets among brain serine hydrolases in vivo [7]: no detectable off-targets
efflux ratio [8]: 2.52
IC50 [9]: 16 nM
fold less potent than parent 4 ([9]; FAAH, competitive ABPP, mouse brain proteome): 5 fold
Papp A→B [10]: 18.2 ×10⁻⁶ cm/s
SMILES: O=C(Nc1cccnn1)N1CCC(=Cc2cccc(Oc3ccc(OCCF)cn3)c2)CC1 [PF-9811, 4-(3-((5-(2-fluoroethoxy)pyridin-2-yl)oxy)benzylidene)-N-(pyridazin-3-yl)piperidine-1-carboxamide]

SMILES: O=C(Nc1cccnn1)N1CCC(=Cc2cccc(Oc3ccc(OCC[18F])cn3)c2)CC1 [[^18F]PF-9811]
SUV±standard deviation, Bone [11, 14]: 0.332±0.010 SUV
SUV±standard deviation, Blood [11, 14]: 1.031±0.069 SUV
SUV±standard deviation, Brain stem [11, 14]: 0.313±0.011 SUV
SUV±standard deviation, Cerebellum [11, 14]: 0.291±0.008 SUV
SUV±standard deviation, Cortex [11, 14]: 0.265±0.014 SUV
SUV±standard deviation, Hippocampus [11, 14]: 0.282±0.014 SUV
SUV±standard deviation, Hypothalamus [11, 14]: 0.351±0.024 SUV
SUV±standard deviation, Liver [11, 14]: 7.725±0.701 SUV
SUV±standard deviation, Rest of brain [11, 14]: 0.294±0.018 SUV
SUV±standard deviation, Striatum [11, 14]: 0.309±0.028 SUV
SUV±standard deviation, Thalamus [11, 14]: 0.304±0.020 SUV
SUV±standard deviation, Bone [11, 15]: 0.180±0.001 SUV
SUV±standard deviation, Blood [11, 15]: 0.224±0.070 SUV
SUV±standard deviation, Brain stem [11, 15]: 0.319±0.029 SUV
SUV±standard deviation, Cerebellum [11, 15]: 0.666±0.017 SUV
SUV±standard deviation, Cortex [11, 15]: 0.596±0.030 SUV
SUV±standard deviation, Hippocampus [11, 15]: 0.579±0.018 SUV
SUV±standard deviation, Hypothalamus [11, 15]: 0.410±0.027 SUV
SUV±standard deviation, Liver [11, 15]: 14.179±3.336 SUV
SUV±standard deviation, Rest of brain [11, 15]: 0.471±0.038 SUV
SUV±standard deviation, Striatum [11, 15]: 0.427±0.021 SUV
SUV±standard deviation, Thalamus [11, 15]: 0.382±0.051 SUV
SUV±standard deviation, Bone [11, 16]: 0.391±0.088 SUV
SUV±standard deviation, Blood [11, 16]: 0.747±0.191 SUV
SUV±standard deviation, Brain stem [11, 16]: 0.264± 0.076 SUV
SUV±standard deviation, Cerebellum [11, 16]: 0.248± 0.076 SUV
SUV±standard deviation, Cortex [11, 16]: 0.219±0.068 SUV
SUV±standard deviation, Hippocampus [11, 16]: 0.233±0.076 SUV
SUV±standard deviation, Hypothalamus [11, 16]: 0.260± 0.088 SUV
SUV±standard deviation, Liver [11, 16]: 4.488±1.343 SUV
SUV±standard deviation, Rest of brain [11, 16]: 0.239±0.071 SUV
SUV±standard deviation, Striatum [11, 16]: 0.255±0.082 SUV
SUV±standard deviation, Thalamus [11, 16]: 0.251±0.074 SUV
SUV±standard deviation, Bone [11, 17]: 0.133±0.058 SUV
SUV±standard deviation, Blood [11, 17]: 0.063±0.012 SUV
SUV±standard deviation, Brain stem [11, 17]: 0.331±0.041 SUV
SUV±standard deviation, Cerebellum [11, 17]: 0.751±0.094 SUV
SUV±standard deviation, Cortex [11, 17]: 0.674±0.109 SUV
SUV±standard deviation, Hippocampus [11, 17]: 0.673±0.118 SUV
SUV±standard deviation, Hypothalamus [11, 17]: 0.426± 0.045 SUV
SUV±standard deviation, Liver [11, 17]: 17.346±4.789 SUV
SUV±standard deviation, Rest of brain [11, 17]: 0.555±0.081 SUV
SUV±standard deviation, Striatum [11, 17]: 0.441±0.073 SUV
SUV±standard deviation, Thalamus [11, 17]: 0.374±0.045 SUV
SUV±standard deviation, Bone [11, 18]: 0.472±0.133 SUV
SUV±standard deviation, Blood [11, 18]: 0.703±0.117 SUV
SUV±standard deviation, Brain stem [11, 18]: 0.246± 0.050 SUV
SUV±standard deviation, Cerebellum [11, 18]: 0.249± 0.065 SUV
SUV±standard deviation, Cortex [11, 18]: 0.216±0.055 SUV
SUV±standard deviation, Hippocampus [11, 18]: 0.234±0.061 SUV
SUV±standard deviation, Hypothalamus [11, 18]: 0.257±0.079 SUV
SUV±standard deviation, Liver [11, 18]: 4.165±0.664 SUV
SUV±standard deviation, Rest of brain [11, 18]: 0.231±0.055 SUV
SUV±standard deviation, Striatum [11, 18]: 0.240±0.065 SUV
SUV±standard deviation, Thalamus [11, 18]: 0.238±0.058 SUV
increase in signal in the blood on blocking [11, 19]: 12 fold
reduction of signal in the liver on blocking [11, 19]: 74%
SUV±standard deviation, Bone [11, 20]: 0.159±0.001 SUV
SUV±standard deviation, Blood [11, 20]: 0.061±0.009 SUV
SUV±standard deviation, Brain stem [11, 20]: 0.391± 0.040 SUV
SUV±standard deviation, Cerebellum [11, 20]: 0.857±0.144 SUV
SUV±standard deviation, Cortex [11, 20]: 0.789±0.096 SUV
SUV±standard deviation, Hippocampus [11, 20]: 0.770±0.126 SUV
SUV±standard deviation, Hypothalamus [11, 20]: 0.545±0.126 SUV
SUV±standard deviation, Liver [11, 20]: 16.116±4.670 SUV
SUV±standard deviation, Rest of brain [11, 20]: 0.612±0.088 SUV
SUV±standard deviation, Striatum [11, 20]: 0.573±0.081 SUV
SUV±standard deviation, Thalamus [11, 20]: 0.544± 0.063 SUV
specific to non-specific binding ratio, cerebellum [11, 21]: 2.4
specific to non-specific binding ratio, cortex [11, 21]: 2.6
specific to non-specific binding ratio, hippocampus [11, 21]: 2.3
uptake in rat brain (SUV) ([11]; biodistribution, 90 min, baseline): ~0.8 SUV
defluorination (as determined by bone uptake) ([11]; rats): minimal
decreased uptake in blocking experiments, hippocampus ([12]; PET, end of 90 min, 4 1 mg/kg p.o. 1 h prior): ~40%
PET uptake (SUV), hippocampus and cortex ([12]; baseline, 90 min): ~0.8 SUV
logP7.4 [13]: 3.14±0.02 and 3.14
